GPR7 antag – human neuropeptides B/W receptor 1 antagonism; P48145; GPR7-expressing cells, fluorescence antagonist assay; inhibition, % at 4.4 µM; hit rate 1.1% among 290,000; in the data active = inhibition above about 16%, passing the limit was not always enough;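 also: cells stimulated with the agonist NPW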
Target sequence (P48145 whole entry, looked up): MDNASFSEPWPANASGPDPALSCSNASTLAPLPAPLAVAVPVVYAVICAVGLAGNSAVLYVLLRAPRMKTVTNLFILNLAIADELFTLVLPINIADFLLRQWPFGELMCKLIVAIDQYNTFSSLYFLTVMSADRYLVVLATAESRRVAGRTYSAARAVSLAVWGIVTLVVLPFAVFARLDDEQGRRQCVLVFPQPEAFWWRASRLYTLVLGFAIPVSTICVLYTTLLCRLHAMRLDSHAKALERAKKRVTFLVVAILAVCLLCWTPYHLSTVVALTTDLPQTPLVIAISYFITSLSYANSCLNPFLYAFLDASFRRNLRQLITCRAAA
HSF1 activator – increases HSF-1 driven luciferase reporter signal. NIH3T3-HGL HSF-1 luciferase reporter, MG132, 8 h; 100% = twice DMSO control signal. activation, % at 9 µM. hit rate 1.7% among 300,000;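 active = mean replicate activation of at least 50% with a set share of replicates each reaching 50%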
Jurkat NFkB inh – inhibitors of the PMA/ionomycin-induced NF-kB reporter in Jurkat cells. inhibition, % at 4 µM. AID 435003. hit rate 0.53% among 330,000. PMA/ionomycin-induced NF-kB luciferase reporter, luminescence; in the data active = inhibition above about 50%
697 NFkB inh – lowers PMA/ionomycin-induced NF-kB signal in 697 B cells; inhibition, % at 4 µM; hit rate 0.33% among 330,000; AID 435022; 697 B-cell NF-kB luciferase reporter, 16 h; in the data active = inhibition above about 35%
T cruzi inh – blocks replication of Trypanosoma cruzi | T. cruzi beta-gal in NIH3T3, luminescence, 90 h | inhibition, % (test concentration not listed) | hit rate 1.4% among 300,000 | AID 1885;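 active = mean inhibition across valid replicates above about 55%, limit read from the data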;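 also: signal also drops with host cell toxicity which is not excluded here; higher percent means less beta-gal luminescence so fewer parasites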
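compound dosing = single 50 nL compound addition per well in DMSO | material = NIH/3T3 host cells with β-galactosidase reporter T. cruzi | input = 5,000 host fibroblasts per well | timing = ≥90 h infection period, 3 h prior cell attachment | read-out basis = percent inhibition of parasite-derived β-gal signal | detection = GalScreen β-gal luminescence, detergent lysis, 60 min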
HSF1 inhib – HSF1 inhibition; activity change, negative = inhibition, % at 7.5 µM (by protocol); NIH3T3-HGL HSE-luciferase, MG132-induced, luminescence 8 h; hits give low values; AID 2098; hit rate 0.77% among 300,000;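 active = more than half of replicate wells show activity change below -50%, luminescence cut by over half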;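 also: luciferase reports HSF-1 transcriptional activity via heat shock element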
Each line names hits and unclear results; the compound was inactive in the other large screens. The list is not random: actives were taken first. Their share in the collection is about 4.8%.

Cc1ccc(C(=O)Nc2cccc(-c3cnc4ccccc4n3)c2)cc1	HSF1 inhib -61
COC(=O)NC(=S)Nc1ccc(Oc2ccc(Cl)cc2Cl)c(Cl)c1	T cruzi inh 61.6
CC1CCCCC1NC(=O)CSc1nnc(CC(=O)Nc2ccccc2F)n1C (stereo not given)	none
CC(C)(C)C(C(Oc1ccc(Cl)cc1)n1cncn1)n1nnnc1C(c1cccc(Cl)c1)N1CCCCC1 (stereo not given)	T cruzi inh 55
NC(=O)c1ccc(NC(=O)CCN2C(=O)c3ccccc3C2=O)cc1	none
CC(/C=N/NC(=O)c1cccc(F)c1)=C\c1ccccc1	HSF1 activator 83
O=C(COc1ncnc2sccc12)NC1CCS(=O)(=O)C1 (stereo not given)	none
CSc1nc(N)nc(SCC(=O)C23CC4CC(CC(C4)C2)C3)c1C#N	T cruzi inh 65.3
N#C/C(=C\c1ccccc1C(F)(F)F)C(=O)Nc1ccccc1	none
CC(C)(C)NC(=S)NCc1ccncc1	none
CCN(CC)C(=O)[C@H]1C[C@H](CC(=O)NCCc2ccccn2)C(=O)N2CCc3c([nH]c4ccc(Cl)cc34)[C@]12C	none (no result: GPR7 antag, HSF1 activator, Jurkat NFkB inh, T cruzi inh, HSF1 inhib)
Cc1cc(C(=O)N/N=C/c2ccc(-c3ccccc3Cl)o2)n[nH]1	T cruzi inh 62
CC[C@]1(C(=O)OC)[C@H]2C(=O)N(C)C(=O)[C@H]2[C@H]2CN=C(SCc3ccc(C(=O)OC)cc3)N21	none (no result: GPR7 antag, HSF1 activator, Jurkat NFkB inh, T cruzi inh, HSF1 inhib)
COc1cccc(C2c3c(oc4ccccc4c3=O)C(=O)N2CCCN(C)C)c1OC (stereo not given)	HSF1 activator 66
CNC(=O)/C(C#N)=C/c1c(N2CCN(c3ccc(OC)cc3)CC2)nc2c(C)cccn2c1=O	none
C[C@H](NC(=O)OC(C)(C)C)C(=O)N/N=C/c1ccc2nccnc2c1	none
CCOC(=O)/C=C1\CN(C(C)c2ccccc2)S(=O)(=O)c2ccccc21 (stereo not given)	none
O=C(CNC(=O)C(c1ccccc1)c1ccccc1)N/N=C/c1cccnc1	GPR7 antag 19.8
O=C(Cc1ccc(Br)cc1)Nc1cccc(-c2cn3c(n2)SCC3)c1	none
CCN1CCN(Cc2ccc(NC(=O)c3ccc(C)c(NC(=O)c4cc(-c5ccc(Br)cc5)n[nH]4)c3)cc2C(F)(F)F)CC1	T cruzi inh 60 (no result: GPR7 antag)
Cc1cc(C)c(C)c(S(=O)(=O)N2CCC(C(=O)N3CCCC3)CC2)c1C	none (no result: GPR7 antag, HSF1 activator, T cruzi inh, HSF1 inhib)
C[C@H](NC(=O)N1CCn2c1nc1ccccc12)C(=O)NCc1ccc2c(c1)OCO2	none
O=C1CC(SC(=Nc2ccccc2)Nc2ccccc2)C(=O)N1c1ccc(Cl)c(Cl)c1 (stereo not given)	T cruzi inh 55
N#Cc1cc(-c2ccc(Cl)cc2)cnc1Sc1ccc(F)cc1	none
CC(C)OC(=O)C(=O)NNc1ccccc1	T cruzi inh 57.9
C#CCOc1c(Cl)cc(/C=C2/C(=O)ON=C2C)cc1OCC	HSF1 activator 52.1
Cc1ccc2oc(C(=O)N3CCC(O)(c4cccc(C(F)(F)F)c4)CC3)c(C)c2c1	HSF1 activator 75.4
Cc1ccc(-c2[nH]ncc2/C=N/n2c(C)nc3ccccc3c2=O)cc1	HSF1 inhib -52
COc1ccc2nc(SCC(=O)Nc3ccc4c(c3)OCCO4)[nH]c2c1	HSF1 inhib -53
ONC(=Nc1ccc(Cl)cc1)c1ccc(Cl)cc1	HSF1 activator 55.1
NS(=O)(=O)c1ccc(CCNC/C=C/c2ccccc2)cc1	none
COc1ccccc1CCC(=O)Nc1ncc(C)s1	none
COc1cc(NC(=O)C2=C(N3CCOCC3)/C(=C\c3ccc(Br)cc3)CC2)cc(OC)c1OC	HSF1 activator 96.8
COc1ccc([N+](=O)[O-])cc1N(CC(=O)N(C)C)S(C)(=O)=O	none
O=C(Nc1nc(-c2ccccn2)cs1)c1ccccc1-n1cnnn1	T cruzi inh 63.0
CC1CC(C)CN(C(=O)COC(=O)/C=C/c2cccc([N+](=O)[O-])c2)C1 (stereo not given)	none (no result: GPR7 antag, HSF1 activator, T cruzi inh, HSF1 inhib)
NCCSc1c(-c2ccc(Cl)cc2)[nH]c2ccccc12	none
O=C(N/N=C/c1ccc([N+](=O)[O-])o1)C1CCCC1	T cruzi inh 71.7
CCCN(CC(=O)Nc1c(C)cccc1CC)C(=O)SCC	none
Cc1cccc(NC(=O)CN2C(=O)N/C(=C/c3ccc(C)s3)C2=O)c1	none
COc1ccc(C)cc1NC(=O)CCC(=O)Nc1ccc2nc(N3CCN(C)CC3)cc(C)c2c1	T cruzi inh 65
Cc1ccc2nc(N/C(N)=N/S(=O)(=O)c3ccc([N+](=O)[O-])cc3)nc(C)c2c1	T cruzi inh 58
CCOC(=O)Cc1csc(NC(=O)c2cc3ccccc3o2)n1	none
COc1ccccc1Nc1nnc(SCc2nnc(-c3cc(OC)c(OC)c(OC)c3)o2)s1	none
O=[N+]([O-])c1ccc(C2CCCC/C2=N/OCc2ccc(F)cc2)c([N+](=O)[O-])c1 (stereo not given)	T cruzi inh 61.0
COc1ccc(NC(=O)CCSc2ccc(C)cc2)cc1	none
CCOc1ccc(C(=O)NCC(=O)N2CCCC2)cc1	none
O=C(Nc1sc2c(c1C(=O)N1CCOCC1)CCCCC2)c1cccnc1	none
COc1cccc(CNC(=O)c2ccc(OCC(=O)N3CCOCC3)c(OC)c2)c1	none (no result: GPR7 antag)
NS(=O)(=O)c1ccc(N/C=C/C(=O)c2ccc(Br)cc2)cc1	none
Cc1cc2oc(=O)cc(CN3CCOCC3)c2c(C)c1Cl	none
Nc1ccc(N=Nc2ccc(N)cc2)cc1	none
CCOc1ccc(NC(=O)C2CC(=O)N3CCCN=C3S2)cc1 (stereo not given)	HSF1 activator 54
NC(=O)c1cc(Cc2ccccc2)sc1NC(=O)c1ccco1	HSF1 activator 134
O=C(CSc1nnc(CNC(=O)c2cccs2)o1)NCc1ccc(F)cc1	HSF1 inhib -55.1
CCOc1ccc(NC(=O)c2ccccc2O)cc1	HSF1 activator 101.8
S=C1NC(C23CC4CC(CC(C4)C2)C3)=CC(c2ccc3c(c2)OCO3)N1 (stereo not given)	T cruzi inh 70
Cc1ccccc1-c1nnc(CS(=O)(=O)c2ccccc2)o1	HSF1 activator 127.1, T cruzi inh inconclusive
S=C(Nc1ccc(Cl)cc1)Nc1cccc2cnccc12	HSF1 activator 61
O=C(N/N=C/c1sc(=O)n(-c2ccccc2)c1Cl)c1ccccc1	HSF1 activator 66.1
Cc1ccc(NC(=O)NCC2CCN(Cc3cccc(Cl)c3)CC2)cc1Cl	T cruzi inh 62
CN(C)CCCN(C(=O)c1cc2ccccc2oc1=O)c1nc2c(F)cccc2s1	T cruzi inh 55.9
OCCN1CCN(C2Cc3cc(Cl)ccc3Sc3ccc(Cl)cc32)CC1 (stereo not given) (tested in a mixture with another compound)	none
O=C1NC(=S)CN1c1ccccc1	none
O=C(COC(=O)/C=C/c1cccc(C(F)(F)F)c1)NCc1cccs1	none (no result: GPR7 antag, HSF1 activator, T cruzi inh, HSF1 inhib)
